Test results published in ChEMBL document CHEMBL1833936, “7-azaindenoisoquinolines as topoisomerase I inhibitors and potential anticancer agents” (J Med Chem, 2011).
Values after ≈ are worked out from the molar mass of the structure shown. Active and inactive are the calls of the source. The rule behind the calls is not given here.

Columns and labels:
MCF7 = experiment: Cytotoxicity against human MCF7 cells after 48 hrs by SRB assay; format: functional; details: MCF7, 48 h
Outline: (§1)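 NCI 60-cell-line screen. Cells incubated 48 h with five 10-fold dilutions starting at 100 μM, then stained with sulforhodamine B. Optical density relative to control plotted against log concentration.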

[1] = molecular target: T1, DNA topoisomerase 1 (Homo sapiens) (UniProt P11387); experiment: Inhibition of human topoisomerase 1 assessed as inhibition of radiolabeled DNA fragment cleavage 0.1 to 100 uM after 20 mins by gel-based phosphoimaging relative to control
T1 sequence (whole entry): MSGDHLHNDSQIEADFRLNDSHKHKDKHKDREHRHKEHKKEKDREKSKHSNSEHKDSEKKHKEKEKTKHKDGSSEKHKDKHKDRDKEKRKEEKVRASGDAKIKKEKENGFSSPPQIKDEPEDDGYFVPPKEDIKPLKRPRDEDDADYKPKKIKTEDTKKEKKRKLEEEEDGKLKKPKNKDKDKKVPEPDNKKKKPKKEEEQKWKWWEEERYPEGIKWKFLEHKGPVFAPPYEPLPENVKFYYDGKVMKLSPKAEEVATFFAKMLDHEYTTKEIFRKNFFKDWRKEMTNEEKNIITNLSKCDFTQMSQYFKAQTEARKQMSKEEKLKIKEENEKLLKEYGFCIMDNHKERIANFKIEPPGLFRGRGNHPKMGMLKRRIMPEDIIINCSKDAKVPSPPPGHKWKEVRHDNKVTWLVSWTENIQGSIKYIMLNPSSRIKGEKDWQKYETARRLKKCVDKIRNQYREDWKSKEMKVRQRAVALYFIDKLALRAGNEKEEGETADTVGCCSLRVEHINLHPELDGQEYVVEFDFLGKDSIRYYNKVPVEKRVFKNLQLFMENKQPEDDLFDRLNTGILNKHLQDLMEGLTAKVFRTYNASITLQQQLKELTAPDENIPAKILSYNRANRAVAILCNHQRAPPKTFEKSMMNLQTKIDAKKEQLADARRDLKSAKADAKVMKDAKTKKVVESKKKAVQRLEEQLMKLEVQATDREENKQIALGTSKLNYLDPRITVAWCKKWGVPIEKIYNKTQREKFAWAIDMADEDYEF
Outline: (§2)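 Human recombinant Top1 purified from baculovirus. About 2 nM 117-bp DNA substrate, 3′-end-labeled with [α-32P]-dGTP by Klenow fill-in. Stopped with 0.5% SDS and formamide loading dye; 20% denaturing PAGE, phosphoimager. Tested at 0.1, 1, 10 and 100 μM.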

SN12C = experiment: Cytotoxicity against human SN12C cells after 48 hrs by SRB assay; format: functional; outline: as §1
UACC-62 = experiment: Cytotoxicity against human UACC62 cells after 48 hrs by SRB assay; format: functional; details: UACC-62, 48 h; outline: as §1
HOP-62 = experiment: Cytotoxicity against human HOP62 cells after 48 hrs by SRB assay; format: functional; details: HOP-62, 48 h; outline: as §1
[2] = molecular target: T1, DNA topoisomerase 1 (Homo sapiens); experiment: Inhibition of human topoisomerase 1 assessed as inhibition of radiolabeled DNA fragment cleavage after 20 mins by gel-based phosphoimaging relative to control; outline: as §2
HCT-116 = experiment: Cytotoxicity against human HCT116 cells after 48 hrs by SRB assay; format: functional; details: HCT-116, 48 h; outline: as §1
[3] = molecular target: T1, DNA topoisomerase 1 (Homo sapiens); experiment: Inhibition of human topoisomerase 1-mediated DNA relaxation assessed as DNA intercalation at 1 to 100 uM after 30 mins by gel electrophoresis relative to control
Outline: (§3)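 Two-step unwinding assay. SV40 DNA first fully relaxed with excess Top1 for 15 min at 37 °C without drug. Relaxed DNA then incubated 30 min at 37 °C with drug at 1, 3, 10, 30 or 100 μM. Control was a further 30 min incubation at 37 °C without drug. Products resolved on gel.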

OVCAR-3 = experiment: Cytotoxicity against human OVCAR3 cells after 48 hrs by SRB assay; format: functional; details: OVCAR-3, 48 h; outline: as §1
SF-539 = experiment: Cytotoxicity against human SF539 cells after 48 hrs by SRB assay; format: functional; details: SF-539, 48 h; outline: as §1
DU-145 = experiment: Cytotoxicity against human DU145 cells after 48 hrs by SRB assay; format: functional; details: DU-145, 48 h; outline: as §1
[4] = molecular target: T1, DNA topoisomerase 1 (Homo sapiens); experiment: Inhibition of human topoisomerase 1 assessed as inhibition of radiolabeled DNA fragment cleavage up to 100 uM after 20 mins by gel-based phosphoimaging relative to control; outline: as §2
[5] = molecular target: T1, DNA topoisomerase 1 (Homo sapiens); experiment: Inhibition of human topoisomerase 1-mediated DNA relaxation assessed as DNA intercalation at compound concentration above 3 uM after 30 mins by gel electrophoresis relative to control; outline: as §3
[6] = molecular target: T1, DNA topoisomerase 1 (Homo sapiens); experiment: Inhibition of human topoisomerase 1-mediated DNA relaxation assessed as DNA intercalation at 100 uM after 30 mins by gel electrophoresis relative to control; outline: as §3
[7] = Aqueous solubility at pH 7.5 after 24 hrs by HPLC; format: physicochemical
Outline: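 Solid sample (4–10 mg) shaken in 1 M Tris buffer pH 7.5 for 24 h at 25 °C, then centrifuged and supernatant filtered. Supernatant analysed by reverse-phase C18 HPLC eluting methanol (1% TFA)/water 90:10. Concentration from one-point calibration against buffer solutions of known concentration.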

Compound | inhibition [1] | inhibition [2] | Activity [3] | inhibition [4] | Activity [5] | Activity [6] | solubility at 24 h [7] [mM] | GI50 (MCF7) [nM] | GI50 (SN12C) [nM] | GI50 (UACC-62) [nM] | GI50 (HOP-62) [nM] | GI50 (HCT-116) [nM] | GI50 (OVCAR-3) [nM] | GI50 (SF-539) [nM] | GI50 (DU-145) [nM]
CC[C@@]1(O)C(=O)OCc2c1cc1n(c2=O)Cc2cc3ccccc3nc2-1 [CAMPTOTHECIN] |  |  |  |  |  |  |  | 13 |  |  |  |  |  |  | 
COc1cc2c3c(n(CCCN4CCOCC4)c(=O)c2cc1OC)-c1ncccc1C3=O | Active | Dose-dependent effect | inactive | Active |  |  |  | 52 | 520 | 95 | 300 | 220 | 370 | 290 | 310
O=C1c2cccnc2-c2c1c1ccccc1c(=O)n2CCCN1CCOCC1 | Active |  |  |  |  |  |  | 2750 | 5370 | > 100000 | 35500 | 1860 | 28200 | 5620 | 3550
COc1cc2c3c(n(C)c(=O)c2cc1OC)-c1cc2c(cc1C3=O)OCO2 | Active |  |  |  |  |  |  | 1910 |  | 560 | 8510 | 11500 |  | 1660 | 4790
CN(C)CCCn1c2c(c3ccccc3c1=O)C(=O)c1ccccc1-2 | Active |  |  |  |  |  | 0.28 (≈ 0.0931 mg/mL) | 550 |  |  |  |  | 1660 |  | 
O=C1c2cccnc2-c2c1c1ccccc1c(=O)n2CCCNCCO | inactive |  |  |  |  |  |  | 480 | 760 | 3090 | 1410 | 300 | 1550 | 870 | 410
COc1cc2c3c(n(CCCNCCO)c(=O)c2cc1OC)-c1ncccc1C3=O | Active |  |  |  |  |  |  | 74 | 230 | 120 | 300 | 150 | 340 | 260 | 320
O=C1c2cccnc2-c2c1c1ccccc1c(=O)n2CCCn1ccnc1 | Active |  |  |  |  |  |  | 3390 | 3720 | 35500 | 7240 | 1200 | 8710 | 5130 | 2880
COc1cc2c3c(n(CCCn4ccnc4)c(=O)c2cc1OC)-c1ncccc1C3=O | Active | Dose-dependent effect |  | Active |  |  |  |  |  |  |  |  |  |  | 
COc1cc2c3c(n(CCCN(C)C)c(=O)c2cc1OC)-c1ccccc1C3=O | Active |  |  |  |  |  | 60 (≈ 23.5 mg/mL) | 6170 | 11000 |  | 11500 |  |  | 6170 | 

The next lines start with results.

inhibition [1] | inhibition [2] | Activity [3] | inhibition [4] | Activity [5] | Activity [6] | solubility at 24 h [7] [mM] | Compound | GI50 (MCF7) [nM] | GI50 (SN12C) [nM] | GI50 (UACC-62) [nM] | GI50 (HOP-62) [nM] | GI50 (HCT-116) [nM] | GI50 (OVCAR-3) [nM] | GI50 (SF-539) [nM] | GI50 (DU-145) [nM]
Active |  |  |  |  |  |  | O=C1c2cccnc2-c2c1c1ccc([N+](=O)[O-])cc1c(=O)n2CCCN1CCOCC1 |  |  |  |  |  |  |  | 
Active |  |  |  | Dose-dependent effect | Active | 100 (≈ 39.3 mg/mL) | COc1cc2c3c(n(CCCN(C)C)c(=O)c2cc1OC)-c1ncccc1C3=O | 440 | 3160 | 13200 | 3390 | 1580 | 3550 | 4070 | 1700
Active |  |  |  |  |  |  | CN(C)CCCn1c2c(c3ccc([N+](=O)[O-])cc3c1=O)C(=O)c1ccccc1-2 | 240 |  |  |  |  | 32400 |  | 
Active |  |  |  |  |  | 24 (≈ 8 mg/mL) | CN(C)CCCn1c2c(c3ccccc3c1=O)C(=O)c1cccnc1-2 | 250 | 810 | 2690 | 1510 | 410 | 2570 | 1910 | 1350
Active |  |  |  |  |  |  | CN(C)CCCn1c2c(c3ccc([N+](=O)[O-])cc3c1=O)C(=O)c1cccnc1-2 | 360 | 1000 | 3310 | 2350 | 440 | 2290 | 2690 | 930
Active |  |  |  |  |  |  | COc1cc2c3c(n(CCCN)c(=O)c2cc1OC)-c1ncccc1C3=O | 49000 | 2880 | 8130 | 3020 | 380 | 1580 | 2190 | 1620
